Measurements taken from ChEMBL document CHEMBL1139535, “Modification of the estrogenic properties of diphenols by the incorporation of ferrocene. Generation of antiproliferative effects in vitro” (J Med Chem, 2005).

What was measured:
[1] = biological target: Estrogen receptor beta (Homo sapiens) (UniProt Q92731); assay: Relative binding affinity for estrogen receptor 2 (ER-beta)
How it was run: (§1)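 Incubated 3 h at 0°C with 2×10⁻⁹ M [3H]-estradiol plus nine competitor levels. Protamine sulfate separation, logit analysis of 50% displacement. RBA vs estradiol (100%); mean of at least two experiments.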

[2] = Relative binding affinity for purified estrogen receptor 1 (ER-alpha); how it was run: as §1
[3] = Partition coefficient (logP); format: physicochemical; details: octanol/water
How it was run: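 Reversed-phase HPLC on a C-8 column. Capacity factors k' extrapolated to 100% aqueous component to give k'w; logPo/w = 0.13418 + 0.98452 log k'w.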

[4] = biological target: T1, Estrogen receptor (Homo sapiens) (UniProt P03372); assay: Relative binding affinity for estrogen receptor 1 (ER-alpha) of lamb uterine cytosol; details: Ovis aries; target entry is the homologue from another species
T1 sequence (whole entry): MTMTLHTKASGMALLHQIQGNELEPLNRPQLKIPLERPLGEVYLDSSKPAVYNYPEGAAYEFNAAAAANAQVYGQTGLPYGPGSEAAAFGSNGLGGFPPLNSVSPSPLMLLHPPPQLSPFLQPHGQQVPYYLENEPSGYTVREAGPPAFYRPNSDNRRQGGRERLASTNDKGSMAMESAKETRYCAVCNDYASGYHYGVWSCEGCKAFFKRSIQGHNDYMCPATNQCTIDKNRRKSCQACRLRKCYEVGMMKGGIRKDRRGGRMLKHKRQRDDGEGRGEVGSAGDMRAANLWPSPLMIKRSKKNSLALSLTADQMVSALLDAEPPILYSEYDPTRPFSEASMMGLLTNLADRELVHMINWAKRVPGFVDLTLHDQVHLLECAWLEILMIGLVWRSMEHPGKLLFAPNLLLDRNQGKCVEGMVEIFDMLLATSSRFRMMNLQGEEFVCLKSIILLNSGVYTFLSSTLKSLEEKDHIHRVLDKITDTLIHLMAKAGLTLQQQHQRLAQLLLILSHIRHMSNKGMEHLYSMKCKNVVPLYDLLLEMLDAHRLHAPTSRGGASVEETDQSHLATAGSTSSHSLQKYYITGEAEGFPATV
How it was run: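 Cytosol from frozen sheep (lamb) uteri in 0.05 M Tris-HCl, 0.25 M sucrose, 0.1% β-mercaptoethanol, pH 7.4. Incubated 3 h at 0°C with 2×10⁻⁹ M [6,7-3H]-estradiol and nine competitor concentrations. Bound and free separated by protamine sulfate precipitation. 50% displacement concentration from logit plot; RBA relative to estradiol = 100%; mean of at least two experiments.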

Sequence of Estrogen receptor beta (Homo sapiens) (Q92731 whole entry): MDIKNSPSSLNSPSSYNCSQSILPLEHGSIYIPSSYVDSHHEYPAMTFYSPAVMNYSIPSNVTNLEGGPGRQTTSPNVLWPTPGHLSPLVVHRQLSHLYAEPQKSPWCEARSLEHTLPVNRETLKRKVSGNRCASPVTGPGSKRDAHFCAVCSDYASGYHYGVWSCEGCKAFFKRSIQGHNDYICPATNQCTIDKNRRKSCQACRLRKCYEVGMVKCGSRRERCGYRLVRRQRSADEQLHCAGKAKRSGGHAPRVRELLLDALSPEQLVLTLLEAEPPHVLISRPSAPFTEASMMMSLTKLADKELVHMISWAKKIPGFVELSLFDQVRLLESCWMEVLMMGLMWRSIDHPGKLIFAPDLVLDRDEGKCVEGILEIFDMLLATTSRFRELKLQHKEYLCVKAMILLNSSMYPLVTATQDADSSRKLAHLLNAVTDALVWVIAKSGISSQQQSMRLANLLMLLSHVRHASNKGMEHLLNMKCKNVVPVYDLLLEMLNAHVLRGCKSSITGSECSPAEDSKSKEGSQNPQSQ

Question: For `CCC(=C(c1ccc(O)cc1)c1ccc(O)cc1)c1ccccc1`, which RBA [1] is on record?
Answer: 101%

Question: And the RBA [2]?
Answer: 47.5%

Question: And the logP [3]?
Answer: 4.4

Question: And the RBA [4]?
Answer: 6.8%
